Assay: Toxicity liver stage against HepG2, at 10uM
Type: cell-based
Design: test concentration 10 uM, cell line HepG2-A16-CD81EGFP
Details: human, HepG2-A16-CD81EGFP cells; read-out: INHIBITION
Summary of the method: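 Uninfected HepG2-A16-CD81EGFP cells, 3 × 10^3 per well, 1536-well, plated on prespotted compound at 10 μM final, parasite-free screening media added to match infected plates; puromycin 10 μM positive, DMSO 0.5% negative; run in parallel with 48 h PbLuc assay at 37 °C, 5% CO2; viability by CellTiter-Glo luminescence, normalized to controls.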

| Compound | cytotoxicity at 10 µM |
| --- | --- |
| Cc1nc(-c2c(C)noc2C)cc(C2CCN(CC(=O)N(C)C)CC2)n1 | 5.84% |
| COc1ccccc1OCCN1CCCC(c2noc(C3CC3)n2)C1 (configuration not stated) | 1.26% |
| Cc1nc(CC(=O)N2CCC3(CC2)CC(=O)N(CC2CCCO2)C3)cs1 (configuration not stated) | -7.85% |
| Cc1nn2cc(CNc3nccc(CCC(F)(F)F)n3)nc2s1 | -8.27% |
| c1cnc(NCc2n[nH]c3c2CCN(Cc2ccncc2)C3)nc1 | -3.83% |
| Cc1c(C)n(CC(O)CN2CCC(C)CC2)c2c(Cl)cccc12 (configuration not stated) | -5.12% |
| Cc1nc(CN2CCC(CNC(=O)Nc3ccccn3)CC2)oc1C | -3.5% |
| O=C1COC2(CCN(Cc3ccoc3)CC2)CN1c1ccccc1 | -122% |
| CC(C)c1nc2n(n1)CC(NCc1ccncc1)CC2 (configuration not stated) | -13.9% |
| Cn1ccc2c(C(=O)NCC3(C(N)=O)CCOCC3)cccc21 | -1.21% |
| Cc1ccc(C)c(C(O)Cn2cc(Cl)c(=O)[nH]c2=O)c1 (configuration not stated) | -6.81% |
| Cc1cc(N2CCN(C(=O)CCc3scnc3C)CC2)cc(C)n1 | -48.4% |
| CCOc1nnc(CN2CCN(CCOC)C(CC)C2)s1 (configuration not stated) | -5.73% |
| Cc1cnn(CCC(=O)N2CCCN(c3cccnn3)CC2)c1 | 1.47% |
| O=C1CN(C(=O)OCc2ccccc2)CC(O)CN1Cc1ccco1 (configuration not stated) | -9.92% |
| CCOc1cccc(C2CC(=O)NCc3nc(N)sc32)c1 (configuration not stated) | -9.23% |
| Cc1nnsc1CN1C[C@@H]2CC[C@H]1CN(Cc1ccccn1)C2 | -3.56% |
| CC(C)(C)c1cn2nc(N3CCCCC3Cn3cncn3)sc2n1 (configuration not stated) | -4.61% |
| Cc1cc(S(=O)(=O)NCc2cccc(C(=O)N3CCCC3)c2)c(C)s1 | 3.13% |
| Cc1ccc(C(C)NCCc2nccn2Cc2ccccc2)o1 (configuration not stated) | 1.98% |
| Cc1cnc(CN(C)Cc2cc3c(cc2OC(F)F)OCO3)o1 | -8.78% |

| Compound | cytotoxicity at 10 µM |
| --- | --- |
| CCCc1ccc(CN2CCC3(CCC(=O)N(CCCOC)C3)CC2)o1 | -1.53% |
| COc1ccc(CNC(=O)NC2CCC(O)CC2)c(C(F)(F)F)c1 (configuration not stated) | -12% |
| Cc1cccc(C)c1OCC(=O)NC(C)c1nnc2n1CCC2 (configuration not stated) | -3.09% |
| CCN(CC(=O)NC(C)C)S(=O)(=O)N1CCCCCC1 | 2.37% |
| CCN(C(=O)CN1CCn2c(C)nnc2C1)C1=CCCCC1 | 13.4% |
| Cc1csc(N2CCN(Cc3ccccn3)CC2)n1 | 6.14% |
| Cc1nnc(N2CCNCC2)c(C(N)=O)c1C | 3.52% |
| COc1cccc(CN2CCC(c3nnc(-c4cnc(C)cn4)o3)C2)c1 (configuration not stated) | -10.4% |
| CC(COc1ccc(F)cc1F)NC(=O)NCCN1CCOCC1 (configuration not stated) | -10.9% |
| OC(CN1CCC(c2ccn[nH]2)CC1)c1ccc(F)cc1F (configuration not stated) | -17.9% |
| CN(Cc1ccc(F)cc1)C(=O)NCc1nnc2n1CCCCC2 | -10.1% |
| O=C1NC2(CCN(Cc3cccnc3)CC2)CC1c1ccncc1 (configuration not stated) | 5.33% |
| O=C(c1ccccc1-n1cnnn1)N1CCC2(CC1)OCCO2 | 1.5% |
| O=S(=O)(c1cccs1)N1CCCn2cnc(CN3CCCC3)c2C1 | 1.14% |
| CCOCc1ccc(NC(=O)NC2CCCn3nc(CC)nc32)cc1 (configuration not stated) | -7.68% |
| COc1cccc2c1OCCCN(Cc1c[nH]nc1C(=O)O)C2 | 6.5% |
| CCc1noc(C)c1C(=O)N1C[C@H](NS(C)(=O)=O)[C@@H](C2CC2)C1 | 1.23% |
| CC(C)CN1C(=O)CO[C@@H]2CN(C(=O)N3CCOCC3)C[C@H]21 | -1.68% |
| Cc1cc(C2CCCN2C(=O)NCc2c(C)cc(C)[nH]c2=O)on1 (configuration not stated) | -9.54% |
| O=S(=O)(c1ccccc1)N1CCCC(c2nccs2)C1 (configuration not stated) | -23.4% |
| CN(Cc1cccc(OCCO)c1)Cc1cccc2ncccc12 | 26% |

| Compound | cytotoxicity at 10 µM |
| --- | --- |
| CC(C)c1noc(C(C)N2CCN(CCc3ccncc3)CC2)n1 (configuration not stated) | 2.16% |
| COc1ccccc1CN(C)C(=O)CN1CC(n2nc(C)cc2C)C1 | 21.3% |
| C=C(C)Cn1ccc2cc(OC)c(F)cc2c1=O | 3.09% |
| CO[C@H]1CN(C(=O)c2ccc(-c3cc[nH]n3)cc2)CC[C@H]1N | 5.29% |
| CN(C)CCO[C@@H]1CC[C@H]2[C@H]1OCCN2C(=O)c1ccncc1 | 5% |
| CC(=O)NCCNC(=O)CN1CCCC1c1c(C)nn(C)c1C (configuration not stated) | -25.1% |
| c1cn(Cc2nnc(C3CCN(C4CCNCC4)CC3)n2C2CC2)cn1 | 1.74% |
| Cc1nn(CCNc2ncnc3c2NC(=O)CN3)c(C)c1Cl | 10.5% |
| CCn1c2c(ccc1=O)CC(NCc1cnn(C)c1)CC2 (configuration not stated) | -102% |
| CN(C)C[C@@H]1CCC[C@@H]2CN(c3nccc(C(F)(F)F)n3)C[C@@H]21 | -2.75% |
| COc1cccc(N2CCN(C(=O)CCO)CC2=O)c1 | 3.75% |
| Cc1nnnn1-c1cc(NCc2cc(C#N)ccc2F)ccc1F | 0.685% |
| CC(NC(=O)N1CCN(c2cccs2)CC1)c1ccc(C#N)cc1 (configuration not stated) | 11.4% |
| CCn1cc(NC(=O)NCc2ccc3c(c2)OCCO3)cn1 | -7.71% |
| CC[C@@]1(O)CCN(C(=O)c2ccc(-c3ccco3)cc2)C[C@H]1O | 3.75% |
| O=C(Nc1ccccc1)[C@H]1O[C@H](CCN2CCCCC2)CC[C@@H]1O | -1.36% |
| c1cc2c(cc1Cn1cc(C3CCCNC3)nn1)CCCO2 (configuration not stated) | -5.24% |
| O=c1c2c(ncn1CCCO)nc1n2CCC1 | -3.89% |
| Cc1nnc(NC(=O)N2CCCCC2CCO)s1 (configuration not stated) | -43.2% |
| COc1ccc(C(=O)NS(=O)(=O)c2ccc(C#N)cc2C(F)(F)F)cc1 | -10.5% |
| CC(C)=CCN1CC2(CCN(C(=O)CCn3ccnc3C)CC2)CC1=O | -6.3% |

| Compound | cytotoxicity at 10 µM |
| --- | --- |
| CC(C)CCN1CCC2(CCCN(c3nncs3)C2)C1 (configuration not stated) | -139% |
| O=C(c1ccoc1)N1CCCN(C(=O)c2ccc(C3CCCN3)s2)CC1 (configuration not stated) | 1.27% |
| Cc1cc(N[C@@H](CO)c2ccccc2)n2nc(C)c(C)c2n1 | -0.054% |
| O=C(O)c1c(-c2ccoc2)ncc2c1CCN(C1CCOC1)C2 (configuration not stated) | 17% |
| Cc1cc(S(=O)(=O)N2CCCc3cc(Br)ccc32)sc1C(=O)O | 2.91% |
| Cn1cc(C(=O)N2CCOc3ccccc32)ccc1=O | 13% |
| COc1ccc(CN2CCC(CO)(Cc3ccc(Cl)cc3)CC2)c(O)c1 | -134% |
| CCN(CCC(F)(F)F)S(=O)(=O)c1cccc(F)c1C#N | -3.77% |
| CCOc1ccnc(N2CCN(C(=O)c3cccc(C#N)c3)CC2)n1 | -3.34% |
| COCc1nnc(C(=O)N2CC(N3CCCCC3)C2)o1 | -3.57% |
| CC1CCN(S(=O)(=O)c2ccc(C(=O)N3CCSCC3)cc2)CC1 | 9.54% |
| CNc1snc(C)c1C(=O)N1CCCC(n2nc(C)cc2C)C1 (configuration not stated) | -2.74% |
| Cc1cn2c(CN(C)C(=O)c3cccnc3O)c(C)nc2s1 | -8.59% |
| O=c1c(-c2ccnc(NC3CCOCC3)n2)cnc2sc(Cl)cn12 | -0.962% |
| CC(C)(C)n1ncc(NCC(O)c2ccccc2C(F)(F)F)c(Cl)c1=O (configuration not stated) | 53.6% |
| COc1ccc(-c2nc(CCNCc3ccncc3)co2)cc1 | -6.11% |
| Cc1ccc2c(c1)C(=O)NCC1(CCN(C(=O)c3ccccn3)CC1)O2 | -25% |
| COc1c(C)cnc(CN2CCCC2c2noc(C)n2)c1C (configuration not stated) | -3.75% |
| CC(C)c1nnc2n1CCN(C(=O)c1ccnc(N(C)C)c1)C2 | 3.06% |

Reference: ChEMBL document CHEMBL4513216, “Probing the Open Global Health Chemical Diversity Library for Multistage-Active Starting Points for Next-Generation Antimalarials” (ACS Infect Dis, 2020)
